Source: ChEMBL document CHEMBL1158563, “Identification of benzimidazole-based inhibitors of the mitogen activated kinase-5 signaling pathway” (2010)

Molecular target: T1, Dual specificity mitogen-activated protein kinase kinase 5 (Homo sapiens) (UniProt Q13163)
T1 sequence (whole entry): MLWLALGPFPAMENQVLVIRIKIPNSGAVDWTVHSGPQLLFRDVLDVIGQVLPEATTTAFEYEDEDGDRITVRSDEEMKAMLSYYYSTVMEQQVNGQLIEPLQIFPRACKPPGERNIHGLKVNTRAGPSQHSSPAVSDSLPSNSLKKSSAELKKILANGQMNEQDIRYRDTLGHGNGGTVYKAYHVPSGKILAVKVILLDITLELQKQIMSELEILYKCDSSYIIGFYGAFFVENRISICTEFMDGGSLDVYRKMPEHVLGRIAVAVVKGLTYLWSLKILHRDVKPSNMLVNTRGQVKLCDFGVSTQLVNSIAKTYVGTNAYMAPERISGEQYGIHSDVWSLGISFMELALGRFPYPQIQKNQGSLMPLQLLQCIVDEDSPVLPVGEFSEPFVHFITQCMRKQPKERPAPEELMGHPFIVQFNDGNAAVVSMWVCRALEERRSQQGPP
Assay: Inhibition of EGF-induced MEK5-mediated ERK5 phosphorylation in human HEK293 cells at 10 uM treated after 30 mins EGF challenge measured after 30 mins by Western blot analysis relative to control
Type: cell-based
Design: scale not given: the % may be the effect or the level left
How it was run: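 HEK293 cells were grown in medium with 10% heat-inactivated FBS and 0.5% penicillin/streptomycin at 37 °C, 5% CO2. They were stimulated with 50 ng/mL EGF, then given 10 µM compound (final) 30 min later, and lysed 30 min after that in 1% Triton buffer. 60 µg protein was run on 10% SDS gels and blotted for pERK1/2 (1:1000) or pERK5 (1:500).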

For `c1ccc(CNc2cc(Cc3ccccc3)cc3c2ncn3C2CCCC2)cc1`, the Activity was 78%.
`CCC(CO)Oc1cc(NCc2ccccc2)c2ncn(C3CCCC3)c2c1` (configuration not stated) was tested, and the Activity was 132%.
